{
  "source": "PubChem BioAssay AID540339",
  "about": "(Broad Institute, 2011)",
  "note": "The source made the active and inactive calls.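 How the source made its calls: active means compounds that lower cell viability signal with a fitted half-maximal concentration within ten times the top tested dose; inconclusive means flat curve inhibiting 30 to 70%, or an unreliable fit; inactive means the rest.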",
  "data": [
    {"system": "MALME3 melanoma viability, CellTiter-Glo luminescence, 24 h", "test": "MALME3 melanoma cell viability loss, dose response, orthogonal assay for MITF inhibitor project, CellTiter-Glo, dry powder samples (AID 540339)", "conditions": "not given", "summary_of_the_method": "(§1)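 Material: MALME3 melanoma cells. Medium: IMDM with 10% FBS, without phenol red. Dosing: compound dose-response series delivered by pin transfer. Schedule: 24 h compound treatment at 37 °C. Technique: CellTiter-Glo luminescence reporting cellular ATP.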", "units": {"AC50": "µM"}, "values": [
      {"smiles": "CCN1CCN(C2=C(NS(=O)(=O)c3ccc(Br)cc3)C(=O)c3ccccc3C2=O)CC1", "AC50": 17.7},
      {"smiles": "O=C(Nc1ccc(N2CCN(C(=O)c3ccccc3)CC2)cc1)c1ccc([N+](=O)[O-])o1", "AC50": 16.7},
      {"smiles": "CCN1CCCC1CNC(=O)c1ccc2c(c1)NC(=O)/C(=C\\c1ccc(C)cc1)S2", "note": "(stereo unspecified)", "AC50": 20},
      {"smiles": "CC1CCN(CC(CS(=O)(=O)c2ccc([N+](=O)[O-])cc2)N2CCC(C)CC2)CC1", "note": "(stereo unspecified)", "AC50": 18.6},
      {"smiles": "Cc1nc2ccccc2n1/N=C/c1ccc([N+](=O)[O-])s1", "AC50": 10.3},
      {"smiles": "COc1cc2c(cc1OC)C(c1ccccc1)N(C(=O)CCl)CC2", "note": "(stereo unspecified)", "AC50": 18},
      {"smiles": "CC(C)C(CCNC1CCN(C)CC1)c1ccc(Cl)cc1", "note": "(stereo unspecified)", "AC50": 4.04},
      {"smiles": "Cc1[nH]c2ccccc2c1C(=O)CCl", "AC50": 31.8},
      {"smiles": "Cc1ccc(C(=O)N/N=C/c2ccc([N+](=O)[O-])s2)cc1", "AC50": 14.8},
      {"smiles": "COc1cc(/C=N/NC(N)=O)c(Br)cc1OCC(=O)Nc1ccccc1C", "AC50": 32.8},
      {"smiles": "CC1(C)CC(NC(=O)c2ccc(Cl)c(S(=O)(=O)N(Cc3ccccc3)c3ccccc3)c2)CC(C)(C)N1", "AC50": 17.4},
      {"smiles": "COc1ccc(S(=O)(=O)N(C(C)=O)c2ccc(OC(C)=O)c3ccccc23)cc1[N+](=O)[O-]", "AC50": 4.21},
      {"smiles": "N=c1n(CCN2CCCC2)c2ccccc2n1CC(O)c1ccc(Cl)c(Cl)c1", "note": "(stereo unspecified)", "AC50": 18.6},
      {"smiles": "CN(C)CCCNC(=O)/C(=C\\c1ccc(-c2ccc(Br)cc2)o1)NC(=O)c1ccccc1", "AC50": 17.4},
      {"smiles": "CCN1c2ccccc2NC2N=C(OC)C(c3ccccc3)C21", "note": "(stereo unspecified)", "AC50": 7.91},
      {"smiles": "O=C(Nc1ccc(-c2nc3ncccc3o2)cc1)c1ccc([N+](=O)[O-])o1", "AC50": 14.5},
      {"smiles": "CC1=NNC(=O)/C1=C\\c1cn(-c2ccccc2)nc1-c1ccc(F)cc1", "AC50": 36.5},
      {"smiles": "O=C(CNc1cccc2ccccc12)N/N=C/c1ccc([N+](=O)[O-])o1", "AC50": 20},
      {"smiles": "O=c1c(Cl)c2oc3ccccc3nc-2c2ccccc12", "AC50": 18.2},
      {"smiles": "CCN(CC)CCNC(=O)c1c(C)n(-c2ccccc2)c2cc(Br)c(OC)cc12", "AC50": 34.1},
      {"smiles": "CC1CN(C(=O)CCC(=O)NCCCN2CCC(Cc3ccccc3)CC2)c2cc(Cl)ccc2O1", "note": "(stereo unspecified)", "AC50": 29.9},
      {"smiles": "C=CCNC1=C(Cl)C(=O)c2ccccc2C1=O", "AC50": 8.93},
      {"smiles": "O=C(Cn1ncc(Cl)c(Cl)c1=O)N1CCc2ccccc21", "AC50": 5.07},
      {"smiles": "O=C(COc1ccccc1)N/N=C/c1ccc([N+](=O)[O-])o1", "AC50": 19.1},
      {"smiles": "Cc1ccc(C(C)C)c(OCc2nn(CC(=O)c3ccc(Cl)cc3)c3[n+]2CCCCC3)c1", "AC50": 23.1}
    ]},
    {"system": "not listed separately", "test": "MALME3 melanoma cell viability loss, dose response, orthogonal assay for MITF inhibitor project, CellTiter-Glo, dry powder samples (AID 540339)", "conditions": "MALME3 melanoma viability, CellTiter-Glo luminescence, 24 h; at 35 µM (top of the series)", "summary_of_the_method": "as §1", "values": [
      {"smiles": "CC1CCCCC1NC(=O)/C(C#N)=C/C=C/c1ccccc1[N+](=O)[O-]", "note": "(stereo unspecified)", "activity change, negative = inhibition": "2.17% (inactive)"}
    ]}
  ]
}
